Screens deposited in PubChem BioAssay by Johns Hopkins Ion Channel Center.
A selection: hits, their analogues and other compounds. The true share with any hit is near 3.5%.
MrgX1 agonist – agonists of human MrgX1 receptor, primary screen, HEK293 cells, Fluo-4 calcium flux | Mas-related G-protein coupled receptor member X1 (Homo sapiens), Q96LB2 | Fluo-4 calcium fluorescence, agonist mode; active compounds read high | B-score at 10 µM | hit rate 0.44% among 310,000 | AID 588627, 2011;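 active means calcium response B-score plate-corrected fluorescence ratio at least 3 library SD, with starting fluorescence B-score inside 5 SD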
Target sequence (Q96LB2 whole entry, looked up): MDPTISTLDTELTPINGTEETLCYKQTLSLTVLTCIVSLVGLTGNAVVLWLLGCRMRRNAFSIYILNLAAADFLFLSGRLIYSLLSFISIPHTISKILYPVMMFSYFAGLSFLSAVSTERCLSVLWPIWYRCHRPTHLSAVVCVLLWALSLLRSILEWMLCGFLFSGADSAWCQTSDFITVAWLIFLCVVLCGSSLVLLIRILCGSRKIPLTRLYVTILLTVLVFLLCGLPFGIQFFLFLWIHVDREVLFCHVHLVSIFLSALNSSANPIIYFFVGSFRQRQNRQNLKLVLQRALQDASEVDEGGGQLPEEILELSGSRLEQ
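Test system: HEK293 cells stably expressing human MrgX1 receptor; amount: 15,000 cells per well; doses: compound delivered in addition one of three; times: overnight plating before 1 h dye loading; detection: Fluo-4 NW calcium-flux fluorescence, kinetic read; read-out basis: B-scored fluorescence response ratio; controls: positive and negative controls per plate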
RGS4 block – RGS4 inhibitors, primary screen, cell-based, HEK293 M3R inducible RGS4, calcium flux; Regulator of G-protein signaling 4 (Homo sapiens), P49798; Fluo-4 calcium flux; active compounds read high; triggered by carbachol at its EC20; B-score at 10 µM; hit rate 0.45% among 310,000;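 active means B-score, a plate-corrected calcium signal, over three deviations above library mean, with baseline fluorescence within five deviations of library mean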;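 further: RGS4 expression induced by doxycycline in cells with stable M3 receptor; B-score is computed from the integrated fluorescence ratio over baseline after carbachol; higher B-score means a larger calcium signal and so more RGS4 inhibition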
Target sequence (P49798 whole entry, looked up): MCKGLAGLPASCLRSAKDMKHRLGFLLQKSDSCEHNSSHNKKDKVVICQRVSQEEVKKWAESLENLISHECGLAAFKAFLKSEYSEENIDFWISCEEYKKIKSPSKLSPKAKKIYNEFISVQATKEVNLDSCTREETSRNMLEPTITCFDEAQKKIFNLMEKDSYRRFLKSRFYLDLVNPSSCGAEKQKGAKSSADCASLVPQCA
MrgX1 antagonist – antagonists of human MrgX1 receptor, primary screen, HEK293 cells, Fluo-4 calcium flux; BAM8-22 antagonism; active compounds read low; AID 588676, 2011; B-score at 10 µM; Mas-related G-protein coupled receptor member X1 (Homo sapiens), Q96LB2; hit rate 1.3% among 310,000;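 active means calcium-response B-score plate-corrected more than 3 library SD below zero, starting fluorescence within 5 deviations, no agonist response on first addition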;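 further: peak minus trough fluorescence over baseline after final BAM8-22 challenge near maximal dose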
RGS4 pot – RGS4 potentiators or activators, primary screen, cell-based, HEK293 M3R inducible RGS4, calcium flux | carbachol calcium flux Fluo4; active compounds read low | B-score at 10 µM | AID 463111, 2010 | hit rate 0.92% among 310,000;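 active means B-score of the integrated calcium signal more than 4 SD below the library mean, with starting fluorescence not abnormally high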;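 further: negative B-score means reduced calcium response which marks RGS4 activation or potentiation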
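test system = HEK293 cells with stable M3R and inducible RGS4 | schedule = recording 10 s baseline at 1 Hz, 100 s post-agonist | technique = Fluo4-AM (2 µM) calcium-flux fluorescence, kinetic read | measure = Agonist-evoked peak-minus-minimum fluorescence over baseline, integrated ratio, B score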
MrgX1 PAM – positive allosteric modulators of MrgX1, primary screen, HEK293 cells, Fluo-4 calcium flux; hit rate 0.63% among 310,000; B-score at 10 µM; AID 588675, 2011; FDSS; active compounds read high;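 active means plate-corrected calcium response at least 3 library SD above typical, normal starting fluorescence, not activating the receptor alone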;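 further: compound read alongside a low EC10 to EC30 dose of BAM8-22 agonist; peak minus trough fluorescence over baseline measured at the second addition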
MrgX1 ant reconf – MrgX1 receptor antagonists, duplicate retest, confirmation, HEK293 cells, Fluo-4 calcium flux | shares compounds with MrgX1 antagonist | BAM8-22 calcium flux; active compounds read low | remaining BAM8-22 calcium response % of control (active compounds read low), % at 10 µM | hit rate 19% among 2,300 | AID 602420, 2012;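 active means remaining agonist calcium response no higher than 100% minus 3 SD of agonist-only control wells, with starting fluorescence near control levels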;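 further: agonist BAM8-22 given at a near maximal EC90 to ECmax level; peak minus minimum fluorescence divided by baseline after agonist addition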
HEK293 Ca flux – nonspecific calcium signal in parental HEK293, confirmation, counter-screen for MrgX1 antagonist project, parental HEK293 cells, Fluo-4 calcium flux | shares compounds with MrgX1 antagonist | Fluo-4 calcium fluorescence, FDSS | fluorescence ratio F(max-min)/F0 at 10 µM | hit rate 2% among 4,000;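 active means duplicate-averaged calcium fluorescence ratio at least three times the standard deviation of buffer wells, a nonspecific response in parental cells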
HEK293 Ca counter – calcium response in parental HEK293 cells, primary screen, counter-screen for MrgX1 allosteric activator project, cell-based, Fluo-4 calcium flux, duplicate; fluorescence ratio F(max-min)/F0 at 10 µM; shares compounds with MrgX1 antagonist; hit rate 0.4% among 4,000; Fluo-4 fluorescence ratio; active compounds read high;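 active means calcium fluorescence ratio, averaged over duplicates, at least 3 SD of the buffer-well ratio, meaning a nonspecific response in receptor-free cells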;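 further: untransfected parental HEK293 lacking MrgX1 used as counterscreen for MrgX1 allosteric activators; fluorescence change taken during the second addition on a kinetic imager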
HEK293 Ca cntr2 – calcium response in parental HEK293 cells, primary screen, counter-screen for MrgX1 agonist project, cell-based, Fluo-4 calcium flux, duplicate, agonist mode. shares compounds with MrgX1 antagonist. Fluo-4 calcium fluorescence (FDSS); active compounds read high. fluorescence ratio F(max-min)/F0 at 10 µM. hit rate 8.7% among 4,000. AID 624115, 2012;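 active means calcium fluorescence ratio at least three times the spread of buffer wells, meaning a non-specific response in parental cells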
* = called active by the depositor; i = inactive; nt = not tested or not shown.

SMILES	MrgX1 agonist	RGS4 block	MrgX1 antagonist	RGS4 pot	MrgX1 PAM	MrgX1 ant reconf	HEK293 Ca flux	HEK293 Ca counter	HEK293 Ca cntr2
Cc1ccc(C(=O)CN2C(=O)C(=O)N(Cc3ccccc3)C2=O)cc1	i	i	-6.4*	i	i	80%*	i	i	i
C=CCOc1c(Cl)cc(C(=S)N2CCCC2)cc1OCC	i	i	-6.9*	i	i	i	i	i	i
COc1ccccc1NS(=O)(=O)c1c(C(=O)N2CCCC2)c(C)n(C)c1C	i	i	i	i	i	nt	nt	nt	nt
FC(F)(F)c1cccc(NC(=S)NCc2ccccc2)c1	i	i	-5.4*	i	i	i	i	i	58*
CCc1nnc(NC(=O)CSc2nc3cccnc3n2Cc2ccccc2)s1	i	i	-5.9*	i	i	i	i	i	i
COc1ccc(/C=N/Nc2nc(-c3cccc(S(=O)(=O)N4CCCC4)c3)cs2)cc1OC	i	i	i	i	i	nt	nt	nt	nt
COc1cccc(CN(C(=O)Cc2c[nH]c3ccccc23)C(C(=O)NC2CCCCC2)c2ccc(C)o2)c1 (centres undefined)	i	i	i	i	i	nt	nt	nt	nt
COCCn1c(C)cc(C(=O)CSc2nc(C)c(C)c(C)n2)c1C	i	i	i	i	i	nt	nt	nt	nt
Cc1ccc(Cc2cnc(N3C(=N)SC(c4ccccc4)C3=O)s2)cc1 (centres undefined)	i	i	-5.2*	i	i	i	i	i	i
CN(c1ccccc1)c1nc(N)c([N+](=O)[O-])c(N2CCOCC2)n1	i	i	i	i	i	nt	nt	nt	nt
Cc1cc2nc(SCCOC(=O)Nc3ccccc3)nc(C)c2cc1C	i	i	i	i	i	nt	nt	nt	nt
NC(=O)CSc1nnc(Cc2ccc3c(c2)OCO3)n1C1CCCCC1	i	i	-4.6*	i	i	i	i	i	55*
CCCOc1ccc(N/C=C/C(=O)c2cc(OC)c(OC)c(OC)c2)cc1	i	i	i	i	i	nt	nt	nt	nt
Cc1nn(C)c(C)c1NC(=O)CSc1nc(C2CC2)nc2c1cnn2-c1ccccc1	i	i	i	i	i	nt	nt	nt	nt
COc1ccc(OCC(=O)Nc2cccc(C(C)=O)c2)cc1	i	i	-6.3*	i	i	i	i	i	i
COc1ccc(C)c2sc(N(CCCN(C)C)C(=O)CS(=O)(=O)c3ccc(F)cc3)nc12	i	i	i	i	i	nt	nt	nt	nt
O=C(O)c1ccccc1CSc1ncn[nH]1	i	i	-8.3*	i	i	i	i	i	i
Cc1csc(C(C)NC(=O)c2ccc(OC3CCN(CCc4ccccc4)CC3)cc2)n1 (centres undefined)	i	i	i	i	i	nt	nt	nt	nt
COCCn1c(-c2ccccc2)nc2oc3cc(OC)ccc3c(=O)c2c1=O	i	i	i	i	i	nt	nt	nt	nt
